Paper PMC11352836 (Science Advances, 2024)
One block for each compound: values may come before it. Peptide text beside a SMILES is read from it. * marks the point of attachment. Cbz = O=C(OCc1ccccc1)*

Tests used:
ENL [1] = molecular target: T1, ENL (Homo sapiens, UniProt Q03111); assay type: cell-based; details: MV4;11 cells pretreated 1 hour, then 100 nM MS41 for 2 hours
T1 sequence (Q03111 1-559): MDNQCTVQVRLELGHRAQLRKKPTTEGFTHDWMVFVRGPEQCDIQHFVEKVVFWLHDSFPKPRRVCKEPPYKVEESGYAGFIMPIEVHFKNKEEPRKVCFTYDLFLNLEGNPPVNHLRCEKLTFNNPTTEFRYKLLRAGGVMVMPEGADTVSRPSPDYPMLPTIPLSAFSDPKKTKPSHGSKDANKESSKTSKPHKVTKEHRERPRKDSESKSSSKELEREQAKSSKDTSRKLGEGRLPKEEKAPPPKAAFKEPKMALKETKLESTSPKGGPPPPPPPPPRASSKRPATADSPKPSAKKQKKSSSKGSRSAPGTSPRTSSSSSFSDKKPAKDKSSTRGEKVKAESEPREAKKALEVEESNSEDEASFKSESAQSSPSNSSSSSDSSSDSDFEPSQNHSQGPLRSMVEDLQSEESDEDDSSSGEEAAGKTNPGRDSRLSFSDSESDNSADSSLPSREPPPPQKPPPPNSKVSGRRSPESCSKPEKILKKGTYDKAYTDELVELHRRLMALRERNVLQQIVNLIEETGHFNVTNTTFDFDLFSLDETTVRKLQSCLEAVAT
In short: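 MV4;11 cells were pretreated 1 h with graded concentrations of a YEATS-domain ligand, a VHL ligand, proteasome inhibitor MG132, or neddylation inhibitor MLN4924, then given 100 nM test compound for 2 h. Separately, control-sgRNA or VHL-sgRNA MV4;11 cells got graded test compound for 24 h. ENL and VHL were read by immunoblot.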

KASUMI1 cells = assay: Colony formation assay; assay type: cell-based, human; details: KASUMI1, 100 nM, 10 days
ENL YEATS domain = molecular target: T2, ENL YEATS domain (Homo sapiens, UniProt Q03111); assay: AlphaScreen assay, ENL YEATS-H3K9ac interaction; assay type: binding
T2 sequence (Q03111 1-145): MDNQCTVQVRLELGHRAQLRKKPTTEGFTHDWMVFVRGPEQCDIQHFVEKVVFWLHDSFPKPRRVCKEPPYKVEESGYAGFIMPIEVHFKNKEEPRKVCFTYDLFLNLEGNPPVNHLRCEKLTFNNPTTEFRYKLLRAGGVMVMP

MV4;11 cells [2] = assay: MS-based global quantitative; assay type: cell-based, human; details: MV4;11, 100 nM, 2 or 6 hours; cutoff P value <0.05 and fold change >1.5
In short: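 MV4;11 cells (10^6 per sample, three biological replicates) were exposed to 100 nM test compound or DMSO for 2 or 6 h. Pellets were solubilised in 8 M urea/50 mM Tris pH 8.0, reduced with 5 mM DTT and alkylated with 15 mM iodoacetamide. After fourfold dilution, samples were digested with trypsin (1:100, overnight, RT), desalted on C18 and analysed by nanoLC-MS. Proteins with ≥2 razor+unique peptides were compared by two-sample t test.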

MV4;11 cells [3] = assay: Cell viability assay; assay type: cell-based, human; details: MV4;11, 6 days
MV4;11 cells [4] = assay: RNA-seq analysis in MV4; assay type: cell-based, human; details: MV4;11, 6 and 24 hours
SEMK2 cells = assay: Cell viability assay; assay type: cell-based, human; details: SEMK2, 6 days
ENL [5] = molecular target: T1, ENL; assay: Endogenous ENL degradation by immunoblotting in human leukemia cell lines; assay type: cell-based; details: MV4;11 cells; 1 nM to 10 μM, 6 and 24 hours
In short: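 MV4;11 and Jurkat cells were treated with DMSO or graded test-compound concentrations for 6 or 24 h. Cells were lysed in Tris/250 mM NaCl/0.5% Triton X-100/glycerol buffer with DTT and protease inhibitors. Bradford-equalised lysates were immunoblotted for ENL, with β-actin as loading control.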

RS4;11 cells = assay: Cell viability assay; assay type: cell-based, human; details: RS4;11, 6 days
HEK293 cells = assay: RT-qPCR of HOXA11 and HOXA13 in HEK293 cells expressing ENL mutants; assay type: cell-based, human; details: HEK293 stable cells, 100 nM, 72 hours
In short: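 HEK293 stable lines expressing ENL mutants were treated with DMSO, 100 nM test compound or 100 nM controls for 72 h. HOXA11 and HOXA13 mRNA was measured by RT-qPCR in three independent experiments, reported as mean ± SEM with Student's t test.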

MV4;11 cells [6] = assay: RT-qPCR of ENL target genes and ENL in MV4; assay type: cell-based, human; details: MV4;11, 24 hours
MV4;11 cells [7] = assay: Cell cycle and apoptosis assay; assay type: cell-based, human; details: MV4;11, 100 nM
In short: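 Cells were harvested at set time points. For cell cycle, cells in HBSS/2% FBS were fixed with dropwise ice-cold 70% ethanol and stained with DAPI. For apoptosis, cells were PBS-washed at 1×10^6 cells/ml in binding buffer, stained with FITC-annexin V plus propidium iodide for 15 min at RT, and run on flow cytometry within 1 h.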

ENL [8] = details: cited from earlier work
IKZF1 = details: cited from earlier work
[9] = test system: xenograft leukemia models; details: cited from earlier work
[10] = cited from earlier work
MV4;11 cells [11] = assay: Drug synergy test, MS41 with doxorubicin; assay type: cell-based, human; details: MV4;11, cotreatment, 6 days
In short: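 MV4;11 cells were given DMSO, test compound, doxorubicin, or the combination at graded concentrations for 6 days. Viability was read by CellTiter-Glo luminescence.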

SMILES: CC(C)C[C@@H](C=O)NC(=O)[C@H](CC(C)C)NC(=O)[C@H](CC(C)C)NC(=O)OCc1ccccc1 [MG132] (Cbz-Leu-Leu-Leu-aldehyde)
effect of pretreatment on MS41-mediated ENL degradation (ENL [1]): effectively blocked

SMILES: O=C(COc1cccc2c1C(=O)N(C1CCC(=O)NC1=O)C2=O)NCCOCCOCCNS(=O)(=O)Nc1cccc(-c2cn3cc(C(=O)NC4CCC4)ccc3n2)c1 (centres unmarked) [SR-1114]
ENL depletion (ENL [8]): able to induce ENL depletion
IKZF1 degradation (off-target) (IKZF1): concurrent degradation of IKZF1

SMILES: C[C@H]1CCCN1Cc1cc2cnc(NC(=O)c3ccc4c(cnn4C)c3)cc2[nH]1 [TDI-11055]
in vivo efficacy [9]: in vivo efficacy in xenograft leukemia models

SMILES: Cc1ncsc1-c1ccc(CNC(=O)[C@@H]2C[C@@H](O)CN2C(=O)[C@@H](NC(=O)CCOCCNC(=O)c2ccc3c(c2)[C@H](NC(=O)c2cc(-c4ccc(C(=O)N(C)C)c(O)c4)on2)CC3)C(C)(C)C)cc1 [compound 1]
antitumor activity [10]: exhibiting antitumor activity

SMILES: COc1cccc2c1C(=O)c1c(O)c3c(c(O)c1C2=O)C[C@@](O)(C(=O)CO)C[C@@H]3O[C@H]1C[C@H](N)[C@H](O)[C@H](C)O1 [doxorubicin]
interaction of MS41 and doxorubicin (Bliss independence model) (MV4;11 cells [11]): strong synergistic effect

Further lines, with some results ahead:

effect of pretreatment on MS41-mediated ENL degradation (ENL [1]): effectively blocked
SMILES: NS(=O)(=O)OC[C@@H]1C[C@@H](n2ccc3c(N[C@H]4CCc5ccccc54)ncnc32)C[C@@H]1O [MLN4924]

IC50 (ENL YEATS domain): 117 nM
SMILES: Cc1ncsc1-c1ccc([C@H](C)NC(=O)[C@H]2C[C@H](O)CN2C(=O)[C@@H](NC(=O)CCCCCCCCCNC(=O)c2ccc3c(c2)[C@H](NC(=O)c2cc(-c4ccc(C(=O)N(C)C)c(O)c4)on2)CC3)C(C)(C)C)cc1 [MS41N]
clonogenic potential (colony formation) (KASUMI1 cells): but not MS41N or PFI-6
proteome-wide selectivity (change in protein abundance) (MV4;11 cells [2]): did not substantially alter the abundance of any proteins
cell growth suppression (MV4;11 cells [3]): did not suppress cell growth
changes in gene expression (RNA-seq) (MV4;11 cells [4]): did not induce substantial changes in gene expression
cell growth suppression (SEMK2 cells): did not suppress cell growth
endogenous ENL protein degradation (immunoblot) (ENL [5]): did not induce ENL degradation, even at 10 μM
cell growth suppression (RS4;11 cells): did not suppress cell growth
HOXA11 and HOXA13 gene expression induced by ENL mutants (HEK293 cells): had no or only minor effects on HOXA11 and HOXA13 gene expression
mRNA levels of ENL (RT-qPCR) (MV4;11 cells [6]): did not affect mRNA levels of ENL
apoptosis (MV4;11 cells [7]): had no such effects
cell cycle profile (MV4;11 cells [7]): had no such effects

effect of pretreatment on MS41-mediated ENL degradation (ENL [1]): hindered MS41-mediated ENL degradation
SMILES: Cc1ncsc1-c1ccc(CNC(=O)[C@@H]2C[C@@H](O)CN2C(=O)[C@@H](NC(=O)C2(C#N)CC2)C(C)(C)C)cc1 [VH298]
